Activity calls are given as the source filed them. The calls are words filed in the database; no cut-off is given here.
Legend:
Beta-secretase 1 [1] = molecular target: T1, Beta-secretase 1 (Homo sapiens, UniProt P56817); assay: Inhibition of BACE1 in HEK293 cells transfected with human betaAPP695 mutant assessed as inhibition of amyloid beta (1 to 40) production after 24 hrs by ELISA; assay type: cell-based
Procedure, shortened: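 HEK293 cells stably carrying APP695 with Swedish double mutation, grown in DMEM plus 10% heat-inactivated FBS. Compounds added at seeding at several concentrations, 24 h at 37 °C, 5% CO2. Secreted Aβ1-40 in conditioned medium quantified by colorimetric sandwich ELISA.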

Beta-secretase 1 [2] = molecular target: T1, Beta-secretase 1; assay: Inhibition of human recombinant C-terminal histidine-tagged BACE1 expressed in baculovirus-infected insect cells by FRET assay
Mus musculus [3] = assay: Decrease in amyloid beta (1 to 40) production in transgenic mouse transfected with human APP695 Swedish double mutant at 10 nmol, intracerebroventricularly after 4 hrs by ELISA relative to control; assay type: functional; parameters: scale not given: the % may be the effect or the level left
Procedure, shortened: (§1)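 The vehicle control was distilled H2O. After 4 h, hemispheres were isolated on ice and Aβ1-40 was measured by colorimetric human Aβ1-40 ELISA against vehicle-treated mice. Data are means ± SD; independent t-test.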

PC-12 = assay: Cell protective activity against H2O2-induced cell injury in rat PC12 cells assessed as cell viability at 1 to 10 uM pretreated for 2 hrs measured after 24 hrs by MTT assay; assay type: functional, cell-based
Procedure, shortened: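 PC12 cells seeded at 1 × 10^5 cells per mL in DMEM with 10% heat-inactivated bovine calf serum, used 24 h later. Compounds dissolved in 2% DMSO then diluted in PBS; 2 h pretreatment, H2O2 for 30 min, then fresh phenol red-free DMEM. Viability by MTT reduction 24 h later, absorbance 570 and 630 nm. Means ± SD, one-way ANOVA with Duncan's test.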

Mus musculus [4] = assay: Decrease in amyloid beta (1 to 40) production in transgenic mouse transfected with human APP695 Swedish double mutant at 8 nmol, intracerebroventricularly after 4 hrs by ELISA relative to control; assay type: functional; parameters: scale not given: the % may be the effect or the level left; procedure, shortened: as §1

T1 sequence (P56817 whole entry): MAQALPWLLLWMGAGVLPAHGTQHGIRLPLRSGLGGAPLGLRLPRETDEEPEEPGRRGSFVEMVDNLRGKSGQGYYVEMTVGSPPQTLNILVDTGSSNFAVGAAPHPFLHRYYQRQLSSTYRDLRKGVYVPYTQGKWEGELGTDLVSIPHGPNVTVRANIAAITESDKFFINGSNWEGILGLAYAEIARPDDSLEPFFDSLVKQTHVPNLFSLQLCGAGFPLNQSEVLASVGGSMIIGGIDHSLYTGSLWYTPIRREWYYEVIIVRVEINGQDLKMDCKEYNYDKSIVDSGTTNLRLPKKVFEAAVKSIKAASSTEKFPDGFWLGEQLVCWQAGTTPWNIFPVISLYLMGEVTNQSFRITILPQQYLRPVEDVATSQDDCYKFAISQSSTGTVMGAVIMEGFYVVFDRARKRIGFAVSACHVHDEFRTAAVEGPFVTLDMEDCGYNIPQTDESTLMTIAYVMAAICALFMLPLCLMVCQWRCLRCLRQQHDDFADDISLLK

| SMILES | IC50 (Beta-secretase 1 [1]) | IC50 (Beta-secretase 1 [2]) | also measured |
| --- | --- | --- | --- |
| CC(C)C[C@H](NC(=O)c1cc(C(=O)N[C@H](C)c2ccccc2)cc(N(C)S(C)(=O)=O)c1)[C@@H](O)C[C@@H](C)C(=O)NC1CCN(Cc2ccccc2)CC1 | < 1000 nM | 1540 nM |  |
| CC(C)C[C@H](NC(=O)c1cc(C(=O)N[C@H](C)c2ccccc2)cc(N(C)S(C)(=O)=O)c1)[C@@H](O)C[C@@H](C)C(=O)NN1CCN(Cc2ccccc2)CC1 | < 1000 nM |  |  |
| C[C@@H](NC(=O)c1cc(C(=O)N[C@@H](Cc2ccccc2)C(O)C(=O)NCCC2CCN(Cc3ccccc3)CC2)cc(N(C)S(C)(=O)=O)c1)c1ccc(F)cc1 (mixture of isomers) | < 1000 nM |  |  |
| C[C@@H](NC(=O)c1cc(C(=O)N[C@@H](Cc2ccccc2)[C@H](O)CNCC2CCN(Cc3ccccc3)CC2)cc(N(C)S(C)(=O)=O)c1)c1ccc(F)cc1 | < 1000 nM | 3230 nM |  |
| C[C@@H](NC(=O)c1cc(C(=O)N[C@@H](Cc2ccccc2)[C@H](O)CNC2CCN(Cc3ccccc3)CC2)cc(N(C)S(C)(=O)=O)c1)c1ccccc1 | 54.6 nM | 511 nM | Activity (Mus musculus [3]): 23%; Activity (PC-12): Active |
| CC(C)C[C@H](NC(=O)c1cc(C(=O)N[C@H](C)c2ccc(F)cc2)cc(N(C)S(C)(=O)=O)c1)[C@@H](O)C[C@@H](C)C(=O)NCC1CCN(Cc2ccccc2)CC1 | < 1000 nM | 616 nM |  |
| C[C@@H](NC(=O)c1cc(C(=O)N[C@@H](Cc2ccccc2)[C@H](O)CNC2CCN(Cc3ccccc3)CC2)cc(N(C)S(C)(=O)=O)c1)c1ccc(F)cc1 | < 1000 nM | 771 nM |  |
| CCCN(CCC)C(=O)c1cc(C(=O)N[C@@H](Cc2ccccc2)[C@H](O)CNCCC2CCN(Cc3ccccc3)CC2)cc([N+](=O)[O-])c1 | < 1000 nM |  |  |
| C[C@@H](NC(=O)c1cc(C(=O)N[C@@H](Cc2ccccc2)C(O)C(=O)NCCC2CCN(Cc3ccccc3)CC2)cc(N(C)S(C)(=O)=O)c1)c1ccccc1 (mixture of isomers) | < 1000 nM |  |  |
| C[C@@H](NC(=O)c1cc(C(=O)N[C@@H](Cc2ccccc2)C(O)C(=O)NC2CCN(Cc3ccccc3)CC2)cc(N(C)S(C)(=O)=O)c1)c1ccccc1 (mixture of isomers) | < 1000 nM |  |  |
| CC(C)C[C@H](NC(=O)c1cc(C(=O)N[C@H](C)c2ccc(F)cc2)cc(N(C)S(C)(=O)=O)c1)[C@@H](O)C[C@@H](C)C(=O)NC1CCN(Cc2ccccc2)CC1 | < 1000 nM | 1500 nM |  |
| CCCN(CCC)C(=O)c1cc(C(=O)N[C@@H](Cc2ccccc2)C(O)C(=O)NC2CCN(Cc3ccccc3)CC2)cc([N+](=O)[O-])c1 (mixture of isomers) | < 1000 nM |  |  |
| C[C@@H](NC(=O)c1cc(C(=O)N[C@@H](Cc2ccccc2)C(O)C(=O)NCC2CCN(Cc3ccccc3)CC2)cc(N(C)S(C)(=O)=O)c1)c1ccccc1 (mixture of isomers) | < 1000 nM |  |  |
| C[C@@H](NC(=O)c1cc(C(=O)N[C@@H](Cc2ccccc2)[C@H](O)CNCCC2CCN(Cc3ccccc3)CC2)cc(N(C)S(C)(=O)=O)c1)c1ccc(F)cc1 | < 1000 nM | 222 nM |  |
| C[C@@H](NC(=O)c1cccc(C(=O)N[C@@H](Cc2ccccc2)[C@H](O)CNCCC2CCN(Cc3ccccc3)CC2)c1)c1ccccc1 | < 1000 nM |  |  |
| C[C@@H](NC(=O)c1cc(C(=O)N[C@@H](Cc2ccccc2)[C@H](O)CNCC2CCN(Cc3ccccc3)CC2)cc(N(C)S(C)(=O)=O)c1)c1ccccc1 | < 1000 nM | 4000 nM |  |
| C[C@@H](NC(=O)c1cc(C(=O)N[C@H](CO)Cc2ccccc2)cc(N(C)S(C)(=O)=O)c1)c1ccc(F)cc1 | < 1000 nM | 462 nM |  |
| C[C@@H](NC(=O)c1cc(C(=O)N[C@@H](Cc2ccccc2)[C@H](O)CNCCC2CCN(Cc3ccccc3)CC2)cc([N+](=O)[O-])c1)c1ccccc1 | < 1000 nM | 7020 nM |  |
| C[C@@H](NC(=O)c1cc(C(=O)N[C@@H](Cc2ccccc2)[C@H](O)CNCCC2CCN(Cc3ccccc3)CC2)cc(N(C)S(C)(=O)=O)c1)c1ccccc1 | 98.7 nM | 567 nM | Activity (Mus musculus [4]): 29%; Activity (PC-12): Active |
| CCCN(CCC)C(=O)c1cccc(C(=O)N[C@@H](Cc2ccccc2)[C@H](O)CNCCC2CCN(Cc3ccccc3)CC2)c1 | < 1000 nM |  |  |
| CCCN(CCC)C(=O)c1cc(C(=O)N[C@@H](Cc2ccccc2)[C@H](O)CNCCC2CCN(Cc3ccccc3)CC2)cc(N(C)S(C)(=O)=O)c1 | < 1000 nM | 2390 nM |  |
| CC(C)C[C@H](NC(=O)c1cc(C(=O)N[C@H](C)c2ccc(F)cc2)cc(N(C)S(C)(=O)=O)c1)[C@@H](O)C[C@@H](C)C(=O)NCCC1CCN(Cc2ccccc2)CC1 | < 1000 nM | 1340 nM |  |
| C[C@@H](NC(=O)c1cc(C(=O)N[C@@H](Cc2ccccc2)[C@H](O)CNCCC2CCN(Cc3ccccc3)CC2)cc([N+](=O)[O-])c1)c1ccc(F)cc1 | < 1000 nM | 2680 nM |  |
| C[C@@H](NC(=O)c1cc(C(=O)N[C@@H](Cc2ccccc2)C(O)C(=O)NCC2CCN(Cc3ccccc3)CC2)cc(N(C)S(C)(=O)=O)c1)c1ccc(F)cc1 (mixture of isomers) | < 1000 nM |  |  |
| C[C@@H](NC(=O)c1cccc(C(=O)N[C@@H](Cc2ccccc2)[C@H](O)CNCCC2CCN(Cc3ccccc3)CC2)c1)c1ccc(F)cc1 | < 1000 nM |  |  |
| C[C@@H](NC(=O)c1cc(C(=O)N[C@@H](Cc2ccccc2)C(O)C(=O)NC2CCN(Cc3ccccc3)CC2)cc(N(C)S(C)(=O)=O)c1)c1ccc(F)cc1 (mixture of isomers) | < 1000 nM |  |  |
| CCCN(CCC)C(=O)c1cc(C(=O)N[C@@H](Cc2ccccc2)C(O)C(=O)NCCC2CCN(Cc3ccccc3)CC2)cc([N+](=O)[O-])c1 (mixture of isomers) | < 1000 nM |  |  |
| CC(C)C[C@H](NC(=O)c1cc(C(=O)N[C@H](C)c2ccc(F)cc2)cc(N(C)S(C)(=O)=O)c1)[C@@H](O)C[C@@H](C)C(=O)NN1CCN(Cc2ccccc2)CC1 | < 1000 nM |  |  |
| CCCN(CCC)C(=O)c1cc(C(=O)N[C@@H](Cc2ccccc2)C(O)C(=O)NCC2CCN(Cc3ccccc3)CC2)cc([N+](=O)[O-])c1 (mixture of isomers) | < 1000 nM |  |  |

Reference: ChEMBL document CHEMBL1152701, “Design, synthesis and biological evaluation of novel dual inhibitors of acetylcholinesterase and beta-secretase” (Bioorg Med Chem, 2009)
